# Results from ChEMBL document CHEMBL1128557, “Synthesis, antitumor activity, and chemical properties of silaplatin and related platinum (II) and platinum (IV) complexes derived from beta-silyl amines” (J Med Chem, 1995).
# Values joined by “and” are separate entries in the source; they are usually repeats but may differ in a detail not shown here. Identical values can stand only once.
# How the values were obtained:
# Mus musculus [1] = experiment: The compound was evaluated for the mean body weight change (BWC) in mice infected with cisplatin sensitive L1210 Leukemia (dose 10 mg/kg, ip),day 5; format: functional, organism-based; set-up: dose 10 mg/kg
# Procedure, shortened: (§1)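 CD2F1 mice implanted ip on day 0 with 10^5 L1210/0 (parent) leukemia cells, in groups of 6 or 10 (20 or 30 controls). Complexes given ip in saline plus Tween 80 on days 1, 5 and 9. BWC is the group mean weight change, day 5 minus day 1. MST is median survival and %ILS is calculated from MST, both from dying mice only, excluding day 30 survivors.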
# Mus musculus [2] = experiment: The compound was evaluated for the median survival time (MST) in mice infected with cisplatin sensitive L1210 Leukemia (dose 10 mg/kg, ip), day 1; format: functional, organism-based; set-up: dose 10 mg/kg; procedure, shortened: as §1
# Mus musculus [3] = experiment: The compound was evaluated for the median survival time (MST) in mice infected with cisplatin sensitive L1210 Leukemia (dose 40 mg/kg, ip), day 9; format: functional, organism-based; set-up: dose 40 mg/kg; procedure, shortened: as §1
# Mus musculus [4] = experiment: The compound was evaluated for the mean body weight change (BWC) in mice infected with cisplatin sensitive L1210 Leukemia (dose 20 mg/kg, ip),day 5; format: functional, organism-based; set-up: dose 20 mg/kg; procedure, shortened: as §1
# Mus musculus [5] = experiment: The compound was evaluated for the median survival time (MST) in mice infected with cisplatin sensitive L1210 Leukemia (dose 15 mg/kg, ip), day 1; format: functional, organism-based; set-up: dose 15 mg/kg; procedure, shortened: as §1
# Mus musculus [6] = experiment: The compound was evaluated for the median survival time (MST) in mice infected with cisplatin sensitive L1210 Leukemia (dose 5 mg/kg, ip), day 1; format: functional, organism-based; set-up: dose 5 mg/kg; procedure, shortened: as §1
# Mus musculus [7] = experiment: The compound was evaluated for the median survival time (MST) in mice infected with cisplatin sensitive L1210 Leukemia (dose 80 mg/kg, ip), day 9; format: functional, organism-based; set-up: dose 80 mg/kg; procedure, shortened: as §1
# Mus musculus [8] = experiment: The compound was evaluated for the mean body weight change (BWC) in mice infected with cisplatin sensitive L1210 Leukemia (dose 80 mg/kg, ip),day 9; format: functional, organism-based; set-up: dose 80 mg/kg; procedure, shortened: as §1
# Mus musculus [9] = species on record: Mus musculus; experiment: The compound was evaluated for the percentage increase in life span (ILS) based on dying mice only (excludes day 40 survivors) for following doses against L1210 Leukemia cell line, day9; format: functional, organism-based
# Mus musculus [10] = experiment: The compound was evaluated for the median survival time (MST) in mice infected with cisplatin sensitive L1210 Leukemia (dose 10 mg/kg, ip), day 9; format: functional, organism-based; set-up: dose 10 mg/kg; procedure, shortened: as §1
# Mus musculus [11] = experiment: The compound was evaluated for the median survival time (MST) in mice infected with cisplatin resistant L1210 Leukemia (dose 5 mg/kg, ip), day 1; format: functional, organism-based; set-up: dose 5 mg/kg
# Procedure, shortened: (§2)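 On day 0, 10⁵ parent or cisplatin-resistant L1210 cells were implanted ip into CD2F1 mice, 6 or 10 per dose group (20 or 30 controls). Dosing was ip on days 1, 5 and 9 in saline plus Tween 80. Median survival time was taken from dying mice only, excluding day-30 survivors. Both sublines were tested concurrently.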
# Mus musculus [12] = experiment: The compound was evaluated for the mean body weight change (BWC) in mice infected with cisplatin sensitive L1210 Leukemia (dose 40 mg/kg, ip),day 1; format: functional, organism-based; set-up: dose 40 mg/kg; procedure, shortened: as §1
# Mus musculus [13] = experiment: The compound was evaluated for the median survival time (MST) in mice infected with cisplatin sensitive L1210 Leukemia (dose 20 mg/kg, ip), day 1; format: functional, organism-based; set-up: dose 20 mg/kg; procedure, shortened: as §1
# Mus musculus [14] = experiment: The compound was evaluated for the median survival time (MST) in mice infected with cisplatin sensitive L1210 Leukemia (dose 80 mg/kg, ip), day 5; format: functional, organism-based; set-up: dose 80 mg/kg; procedure, shortened: as §1
# Mus musculus [15] = experiment: The compound was evaluated for the mean body weight change (BWC) in mice infected with cisplatin sensitive L1210 Leukemia (dose 15 mg/kg, ip),day 1; format: functional, organism-based; set-up: dose 15 mg/kg; procedure, shortened: as §1
# Mus musculus [16] = experiment: The compound was evaluated for the median survival time (MST) in mice infected with cisplatin sensitive L1210 Leukemia (dose 20 mg/kg, ip), day 9; format: functional, organism-based; set-up: dose 20 mg/kg; procedure, shortened: as §1
# Mus musculus [17] = species on record: Mus musculus; experiment: The compound was evaluated for the percentage increase in life span (ILS) based on dying mice only (excludes day 15 survivors) for following doses against L1210 Leukemia cell line, day1; format: functional, organism-based
# Mus musculus [18] = experiment: The compound was evaluated for the median survival time (MST) in mice infected with cisplatin sensitive L1210 Leukemia (dose 40 mg/kg, ip), day 5; format: functional, organism-based; set-up: dose 40 mg/kg; procedure, shortened: as §1
# Mus musculus [19] = species on record: Mus musculus; experiment: The compound was evaluated for the percentage increase in life span (ILS) based on dying mice only (excludes day 20 survivors) for following doses against L1210 Leukemia cell line, day5; format: functional, organism-based
# Tumor Cell line [20] = experiment: Evaluated in vitro for the log10 molecular concentration that caused 50 % inhibition of tumor growth of 60 human tumor cell lines; format: functional, cell-based
# Procedure, shortened: (§3)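 Cells preincubated 24 h, then exposed to the agent at five 10-fold dilutions (0.01–100 μM for the platinum complexes) for 48 h. Cells fixed in situ and stained; solubilized stain read spectrophotometrically. Panel of leukemia, non-small-cell lung, ovarian and renal lines. Log GI50 or TGI taken per cell line in one experiment, then averaged across lines.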
# Mus musculus [21] = species on record: Mus musculus; experiment: The compound was evaluated for the percentage increase in life span (ILS) based on dying mice only (excludes day 10 survivors) for following doses against L1210 Leukemia cell line, day5; format: functional, organism-based
# Mus musculus [22] = experiment: The compound was evaluated for the mean body weight change (BWC) in mice infected with cisplatin resistant L1210 Leukemia (dose 30 mg/kg, ip),day 1; format: functional, organism-based; set-up: dose 30 mg/kg
# Procedure, shortened: (§4)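 CD2F1 mice, 6 or 10 per dose group (20 or 30 controls), were implanted ip on day 0 with 10⁵ L1210/0 (parent) or L1210/cisplatin (resistant) leukemia cells. Complexes were given ip in saline plus Tween 80 on days 1, 5 and 9. Read-out was mean body weight change per group, day 5 minus day 1. Sensitive and resistant arms ran simultaneously from the same preparations.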
# Mus musculus [23] = experiment: The compound was evaluated for the median survival time (MST) in mice infected with cisplatin resistant L1210 Leukemia (dose 15 mg/kg, ip), day 1; format: functional, organism-based; set-up: dose 15 mg/kg; procedure, shortened: as §2
# Mus musculus [24] = experiment: The compound was evaluated for the median survival time (MST) in mice infected with cisplatin sensitive L1210 Leukemia (dose 10 mg/kg, ip), day 5; format: functional, organism-based; set-up: dose 10 mg/kg; procedure, shortened: as §1
# Tumor Cell line [25] = experiment: Evaluated in vitro for the log10 molecular concentration that caused […] tumor growth of 60 human tumor cell lines.; format: functional, cell-based; procedure, shortened: as §3
# Mus musculus [26] = species on record: Mus musculus; experiment: The compound was evaluated for the percentage increase in life span (ILS) based on dying mice only (excludes day survivors) for following doses against L1210 Leukemia cell line, day1; format: functional, organism-based; procedure, shortened: as §1
# Mus musculus [27] = experiment: The compound was evaluated for the mean body weight change (BWC) in mice infected with cisplatin sensitive L1210 Leukemia (dose 5 mg/kg, ip),day 1; format: functional, organism-based; set-up: dose 5 mg/kg; procedure, shortened: as §1
# Mus musculus [28] = species on record: Mus musculus; experiment: The compound was evaluated for the percentage increase in life span (ILS) based on dying mice only (excludes day 20 survivors) for following doses against L1210 Leukemia cell line, day1; format: functional, organism-based
# Mus musculus [29] = experiment: The compound was evaluated for the mean body weight change (BWC) in mice infected with cisplatin resistant L1210 Leukemia (dose 5 mg/kg, ip),day 1; format: functional, organism-based; set-up: dose 5 mg/kg; procedure, shortened: as §4
# Mus musculus [30] = experiment: The compound was evaluated for the mean body weight change (BWC) in mice infected with cisplatin sensitive L1210 Leukemia (dose 20 mg/kg, ip),day 9; format: functional, organism-based; set-up: dose 20 mg/kg; procedure, shortened: as §1
# Mus musculus [31] = experiment: The compound was evaluated for the median survival time (MST) in mice infected with cisplatin resistant L1210 Leukemia (dose 30 mg/kg, ip), day 1; format: functional, organism-based; set-up: dose 30 mg/kg; procedure, shortened: as §2
# Mus musculus [32] = experiment: The compound was evaluated for the mean body weight change (BWC) in mice infected with cisplatin sensitive L1210 Leukemia (dose 80 mg/kg, ip),day 5; format: functional, organism-based; set-up: dose 80 mg/kg; procedure, shortened: as §1
# Mus musculus [33] = experiment: The compound was evaluated for the mean body weight change (BWC) in mice infected with cisplatin sensitive L1210 Leukemia (dose 30 mg/kg, ip),day 1; format: functional, organism-based; set-up: dose 30 mg/kg; procedure, shortened: as §1
# Mus musculus [34] = experiment: The compound was evaluated for the median survival time (MST) in mice infected with cisplatin sensitive L1210 Leukemia (dose 30 mg/kg, ip), day 1; format: functional, organism-based; set-up: dose 30 mg/kg; procedure, shortened: as §1
# Mus musculus [35] = experiment: The compound was evaluated for the mean body weight change (BWC) in mice infected with cisplatin sensitive L1210 Leukemia (dose 10 mg/kg, ip),day 9; format: functional, organism-based; set-up: dose 10 mg/kg; procedure, shortened: as §1
# Mus musculus [36] = experiment: The compound was evaluated for the mean body weight change (BWC) in mice infected with cisplatin sensitive L1210 Leukemia (dose 40 mg/kg, ip),day 5; format: functional, organism-based; set-up: dose 40 mg/kg; procedure, shortened: as §1
# Mus musculus [37] = species on record: Mus musculus; experiment: The compound was evaluated for the percentage increase in life span (ILS) based on dying mice only (excludes day 40 survivors) for following doses against L1210 Leukemia cell line, day5; format: functional, organism-based
# Mus musculus [38] = experiment: The compound was evaluated for the mean body weight change (BWC) in mice infected with cisplatin resistant L1210 Leukemia (dose 15 mg/kg, ip),day 1; format: functional, organism-based; set-up: dose 15 mg/kg; procedure, shortened: as §4
# Mus musculus [39] = experiment: The compound was evaluated for the mean body weight change (BWC) in mice infected with cisplatin sensitive L1210 Leukemia (dose 20 mg/kg, ip),day 1; format: functional, organism-based; set-up: dose 20 mg/kg; procedure, shortened: as §4
# Mus musculus [40] = experiment: The compound was evaluated for the median survival time (MST) in mice infected with cisplatin resistant L1210 Leukemia (dose 20 mg/kg, ip), day 1; format: functional, organism-based; set-up: dose 20 mg/kg; procedure, shortened: as §2
# Mus musculus [41] = experiment: The compound was evaluated for the median survival time (MST) in mice infected with cisplatin sensitive L1210 Leukemia (dose 20 mg/kg, ip), day 5; format: functional, organism-based; set-up: dose 20 mg/kg; procedure, shortened: as §1
# Mus musculus [42] = experiment: The compound was evaluated for the mean body weight change (BWC) in mice infected with cisplatin resistant L1210 Leukemia (dose 20 mg/kg, ip),day 1; format: functional, organism-based; set-up: dose 20 mg/kg; procedure, shortened: as §4
substance,measurement,setting,value
[Bis(aminomethyl)dimethylsilane]dichloroplatinum (II),BWC,Mus musculus [1],-0.9 g
same,MST,Mus musculus [2],22.5 days and 10.5 days
same,MST,Mus musculus [3],11.7 days
same,BWC,Mus musculus [4],-0.6 g
same,MST,Mus musculus [5],16.3 days
same,MST,Mus musculus [6],21.5 days
same,MST,Mus musculus [7],6.3 days
same,BWC,Mus musculus [8],-4.3 g
same,ILS,Mus musculus [9],31%
same,MST,Mus musculus [10],15.5 days
same,MST,Mus musculus [11],12.5 days
same,BWC,Mus musculus [12],-2.9 g
same,MST,Mus musculus [13],16.8 days
same,MST,Mus musculus [14],11.8 days
same,BWC,Mus musculus [15],-1.7 g
same,MST,Mus musculus [16],22.5 days
same,ILS,Mus musculus [17],83%
same,MST,Mus musculus [18],30 days
same,ILS,Mus musculus [19],138%
same,GI50,Tumor Cell line [20],20.4 µM
same,ILS,Mus musculus [21],109%
same,BWC,Mus musculus [22],-2.5 g
same,MST,Mus musculus [23],18.3 days
same,MST,Mus musculus [24],18 days
same,TGI,Tumor Cell line [25],83.2 µM
same,ILS,Mus musculus [26],152%
same,BWC,Mus musculus [27],-0.4 g
same,ILS,Mus musculus [28],88%
same,BWC,Mus musculus [29],0.1 g
same,BWC,Mus musculus [30],-0.2 g
same,MST,Mus musculus [31],14.8 days
same,BWC,Mus musculus [32],-3.5 g
same,BWC,Mus musculus [33],-1.1 g
same,MST,Mus musculus [34],21.5 days
same,BWC,Mus musculus [35],-0.2 g
same,BWC,Mus musculus [36],-0.9 g
same,ILS,Mus musculus [37],248%
same,BWC,Mus musculus [38],-0.4 g
same,BWC,Mus musculus [39],-1 g
same,MST,Mus musculus [40],13.8 days
same,MST,Mus musculus [41],20.5 days
same,BWC,Mus musculus [42],-2.7 g
